IC50 and MIC data for 33 compounds are collected here from ChEMBL document CHEMBL1133924, “Inhibitors of bacterial enoyl acyl carrier protein reductase (FabI): 2,9-disubstituted 1,2,3,4-tetrahydropyrido[3,4-b]indoles as potential antibacterial agents” (Bioorg Med Chem Lett, 2001).

One may read the IC50 as the concentration that inhibits the measured activity by half. Low readings indicate greater potency, high ones weaker potency.

The target of test [1] is T1, Enoyl-[acyl-carrier-protein] reductase [NADH] FabI (Escherichia coli K-12, UniProt P0AEK4).
T1 sequence (P0AEK4 whole entry): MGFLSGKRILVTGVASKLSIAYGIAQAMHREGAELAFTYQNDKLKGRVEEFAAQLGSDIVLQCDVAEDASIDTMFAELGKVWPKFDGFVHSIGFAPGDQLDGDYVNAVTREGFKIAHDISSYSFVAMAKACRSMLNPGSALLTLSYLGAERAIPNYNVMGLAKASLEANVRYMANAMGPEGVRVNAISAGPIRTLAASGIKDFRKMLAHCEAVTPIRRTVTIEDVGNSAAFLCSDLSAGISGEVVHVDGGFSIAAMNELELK
The test is described as follows: Antibacterial activity against Escherichia coli FabI.

The test system of a further test is Moraxella catarrhalis. The test is described as follows: In vitro antibacterial activity against Moraxella catarrhalis 1502 FabI. The gist of the method:
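Broth microdilution MIC in cation-adjusted Mueller–Hinton broth. Compounds were dissolved in DMSO, diluted 1:10 in water, then serially diluted. Each well received about 1×10⁶ cfu/mL inoculum. Plates were incubated at 35 °C in ambient air for 18–24 h.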

In test [2] the target is T2, Enoyl-[acyl-carrier-protein] reductase [NADPH] FabI (Staphylococcus aureus, UniProt Q6GI75).
T2 sequence (Q6GI75 whole entry): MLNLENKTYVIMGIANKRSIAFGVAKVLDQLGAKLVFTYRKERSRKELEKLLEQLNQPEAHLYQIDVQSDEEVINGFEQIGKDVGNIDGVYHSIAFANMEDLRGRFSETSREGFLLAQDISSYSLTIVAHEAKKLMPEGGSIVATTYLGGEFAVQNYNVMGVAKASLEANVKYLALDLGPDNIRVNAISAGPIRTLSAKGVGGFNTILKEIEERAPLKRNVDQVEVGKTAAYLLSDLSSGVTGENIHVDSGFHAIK
The test is described as follows: Antibacterial activity against Staphylococcus aureus FabI.

A further test deals with Staphylococcus aureus. The test is described as follows: In vitro antibacterial activity against Staphylococcus aureus FabI.
The next test relates to Escherichia coli. The test is described as follows: In vitro antibacterial activity against Escherichia coli FabI.
Test [3] concerns the target T1, Enoyl-[acyl-carrier-protein] reductase [NADH] FabI. The test is described as follows: Antibacterial activity against Escherichia coli Enoyl-[acyl-carrier-protein] reductase was determined.

Molecules are shown by their SMILES. ≈ marks a conversion by molar mass, not a printed value.

For the compound `O=C(c1ccc(Cl)cc1)N1CCc2c(n(Cc3ccc(O)cc3)c3ccccc23)C1`, the 50% inhibitory concentration (IC50) amounted to 16.8 µM in test [1] and 0.18 µM in test [2]. In addition, the MIC is more than 64 µg/mL against Moraxella catarrhalis, 4 µg/mL (≈ 9.59 µM) in the test on Staphylococcus aureus and more than 64 µg/mL with Escherichia coli.
On to `COC(=O)CCCCn1c2c(c3ccccc31)CCN(C(=O)c1ccc(O)cc1)C2`, for which the IC50 in test [3] was found to be 26.8 µM.
Regarding `O=C(c1ccc(Cl)cc1O)N1CCc2c(n(Cc3ccc(O)cc3)c3ccccc23)C1`, the IC50 in test [1] was found to be 6.1 µM; in test [2] it was 0.16 µM. The MIC against Moraxella catarrhalis was 2 µg/mL (≈ 4.62 µM); in the test with Staphylococcus aureus, 1 µg/mL (≈ 2.31 µM); in the test with Escherichia coli, more than 64 µg/mL.
In test [2], `O=C(c1ccc(O)cc1)N1CCc2c(c3ccccc3n2Cc2ccc(O)cc2)C1` gave an IC50 of 32.4 µM.
The compound `O=C(c1ccc(O)cc1)N1CCc2c([nH]c3ccccc23)C1` gave an IC50 in test [3] of 18 µM.
The compound `O=C(c1ccc(O)cc1)N1CCc2c([nH]c3ccccc23)C1c1ccc(O)cc1` (configuration not stated) had an IC50 in test [2] of 28.1 µM.
`Oc1cc(Cl)ccc1Oc1ccc(Cl)cc1Cl`: the results for the MIC with Moraxella catarrhalis, in the test on Staphylococcus aureus and in the test on Escherichia coli were 0.06 µg/mL (≈ 0.207 µM), 0.03 µg/mL (≈ 0.104 µM) and 4 µg/mL (≈ 13.8 µM), respectively.
As for `COc1ccc(C(=O)N2CCc3c(n(Cc4ccc(O)cc4)c4ccccc34)C2)cc1`, the values for the IC50 in test [1] and in test [2] were 35.5 µM and 0.37 µM, respectively.
In the case of `CS(=O)(=O)c1ccc(Cn2c3c(c4ccccc42)CCN(C(=O)c2ccc(O)cc2)C3)cc1`, the IC50 in test [1] stood at 4.5 µM; in test [2] it was 0.33 µM.
Consider `Cc1ccc(C(=O)N2CCc3c(n(Cc4ccc(O)cc4)c4ccccc34)C2)c(O)c1`, for which the concentration for half-maximal inhibition (IC50) was 8.2 µM in test [1] and 0.12 µM in test [2]. Also, the MIC in the test with Moraxella catarrhalis was 4 µg/mL (≈ 9.7 µM); against Staphylococcus aureus, 1 µg/mL (≈ 2.42 µM); against Escherichia coli, more than 64 µg/mL.
For `Nc1ccc(Cn2c3c(c4ccccc42)CCN(C(=O)c2ccc(O)cc2)C3)cc1`, the IC50 turned out to be 21.4 µM in test [1] and 0.67 µM in test [2].
On to `CN(Cc1cc2ccccc2n1Cc1ccc(O)cc1)C(=O)c1ccc(O)cc1`, for which the IC50 in test [2] was determined as 1 µM.
Regarding `O=C(c1ccc(Cl)cc1Cl)N1CCc2c(n(Cc3ccc(O)cc3)c3ccccc23)C1`, the concentration for half-maximal inhibition (IC50) in test [1] is 35.8 µM; in test [2], 1.8 µM.
In test [3], `Cn1c2c(c3ccccc31)CCN(C(=O)c1ccc(O)cc1)C2` registered a half-maximal inhibitory concentration (IC50) of 11 µM.
Take `Cc1ccc(C(=O)N2CCc3c(n(Cc4ccc(O)cc4)c4ccccc34)C2)cc1`: the IC50 in test [1] amounted to 5.2 µM; in test [2] it was 0.24 µM. For the same compound, the values for the MIC in the test on Moraxella catarrhalis, with Staphylococcus aureus and in the test on Escherichia coli were more than 64 µg/mL, 0.5 µg/mL (≈ 1.26 µM) and more than 64 µg/mL, respectively.
Turning to `O=C(O)c1ccc(Cn2c3c(c4ccccc42)CCN(C(=O)c2ccc(O)cc2)C3)cc1`, the half-maximal inhibitory concentration (IC50) was more than 50 µM in test [1] and 8.7 µM in test [2].
With `O=C(c1ccc(O)c(Cl)c1)N1CCc2c(n(Cc3ccc(O)cc3)c3ccccc23)C1`, the IC50 in test [1] was 3.4 µM; in test [2], 0.16 µM. Further, the MIC against Moraxella catarrhalis was 4 µg/mL (≈ 9.24 µM); against Staphylococcus aureus, 1 µg/mL (≈ 2.31 µM); against Escherichia coli it was more than 64 µg/mL.
For the compound `CNc1ccc(C(=O)N2CCc3c(n(Cc4ccc(O)cc4)c4ccccc34)C2)cc1`, the 50% inhibitory concentration (IC50) in test [1] worked out at 38.6 µM; in test [2] it was 2.1 µM.
`O=C(c1ccc(O)cc1)N1CCc2c(n(Cc3ccc(O)cc3)c3ccccc23)C1`: the IC50 in test [1] is 4.2 µM; in test [2] it was 0.11 µM. For the same compound, the MIC is 8 µg/mL (≈ 20.1 µM) with Moraxella catarrhalis, 0.5 µg/mL (≈ 1.25 µM) against Staphylococcus aureus and more than 64 µg/mL with Escherichia coli.
`O=C(c1ccccc1O)N1CCc2c(n(Cc3ccc(O)cc3)c3ccccc23)C1`: the IC50 in test [1] turned out to be 4.3 µM; in test [2] it was 0.72 µM. Also, the figures for the MIC against Moraxella catarrhalis, against Staphylococcus aureus and in the test with Escherichia coli were 8 µg/mL (≈ 20.1 µM), 4 µg/mL (≈ 10 µM) and more than 64 µg/mL, respectively.
Turning to `O=C(c1ccc(O)cc1)N1CCc2c(n(Cc3ccc(F)cc3)c3ccccc23)C1`, the IC50 amounted to 4.2 µM in test [1] and 0.25 µM in test [2].
On to `Cc1cc(C(=O)N2CCc3c(n(Cc4ccc(O)cc4)c4ccccc34)C2)ccc1O`, for which the IC50 was determined as 4.4 µM in test [1] and 0.18 µM in test [2]. The MIC against Moraxella catarrhalis is 8 µg/mL (≈ 19.4 µM); in the test with Staphylococcus aureus, 1 µg/mL (≈ 2.42 µM); in the test on Escherichia coli, more than 64 µg/mL.
`Cc1cc(C(=O)N2CCc3c(n(Cc4ccc(O)cc4)c4ccccc34)C2)cc(C)c1O`: the IC50 turned out to be 23 µM in test [1] and 2.9 µM in test [2].
Regarding `CCCCc1ccc(C(=O)N2CCc3c(n(Cc4ccc(O)cc4)c4ccccc34)C2)cc1`, the half-maximal inhibitory concentration (IC50) in test [1] is more than 50 µM; in test [2] it was 0.51 µM.
For the compound `O=C(c1ccc(O)cc1)N1CCc2c(n(Cc3ccccc3)c3ccccc23)C1`, in test [3], the half-inhibitory concentration (IC50) stood at 27 µM.
For `O=C(c1ccc(O)cc1)N1CCc2c(n(Cc3cccc(O)c3)c3ccccc23)C1`, in test [3], the concentration for half-maximal inhibition (IC50) amounted to 8.8 µM.
On to `COC(=O)c1ccc(C(=O)N2CCc3c(n(Cc4ccc(O)cc4)c4ccccc34)C2)cc1`, for which the IC50 in test [1] was more than 50 µM; in test [2] it was 2 µM.
For `O=C(c1ccccc1)N1CCc2c(n(Cc3ccc(O)cc3)c3ccccc23)C1`, in that order: 2.7 µM and 0.49 µM.
As for `Nc1ccc(C(=O)N2CCc3c(n(Cc4ccc(O)cc4)c4ccccc34)C2)cc1`, the concentration for half-maximal inhibition (IC50) in test [1] amounted to 4 µM; in test [2] it was 1 µM.
In test [3], `COC(=O)Cn1c2c(c3ccccc31)CCN(C(=O)c1ccc(O)cc1)C2` showed an IC50 of 34.9 µM.
With `O=C(c1cccc(O)c1)N1CCc2c(n(Cc3ccc(O)cc3)c3ccccc23)C1`, the IC50 in test [1] is more than 50 µM; in test [2], 3.4 µM.
As for `Cc1cc(O)c(C)c(O)c1C(=O)N1CCc2c(n(Cc3ccc(O)cc3)c3ccccc23)C1`, the concentration for half-maximal inhibition (IC50) in test [1] and in test [2] was more than 50 µM each time.
Regarding `O=C(c1cc(Cl)cc(Cl)c1O)N1CCc2c(n(Cc3ccc(O)cc3)c3ccccc23)C1`, the concentration for half-maximal inhibition (IC50) in test [1] was found to be 9.9 µM; in test [2], 1.8 µM.
